Source: PubChem BioAssay
Active and inactive are the calls of the source.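 Rule for the calls, unless noted: active = Her2 level under about 52% in both replicate screens, with viability over 70% of control (limit read from the data); inconclusive = Her2 under the limit in one screen only, or viability under 70%; inactive = Her2 level above the set limit.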

What was measured:
[1] = Her2 expression decrease, cell viability multiplex – SKBR3 breast tumor cells, AlphaScreen, ATP viability, primary screen (AID 461); conditions: SKBR3 Her2 protein level, 18-24 h, measured here: SKBR3 viability, ATP luminescence, at 10 µM;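 for Her2 level: lower value means less Her2 protein in the cells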;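 for viability: percent of carrier control wells set as 100% viability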
[2] = molecular target: Receptor tyrosine-protein kinase erbB-2 (Homo sapiens) (UniProt P04626); test: as above; conditions: 18-24 h, at 10 µM, stronger effect = lower value
[3] = reduced viability of SK-BR-3 breast cancer cells – cell-based, 24 h, human, pilot screen (AID 572;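 active = viability at or below 10% of carrier control in both of two separate runs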;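 note: compound exposure lasted between 18 and 24 h rather than exactly 24 h; 100% = carrier-treated control wells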); conditions: SK-BR-3 viability, CellTiter-Glo luminescence, at 10 µM, stronger effect = lower value
[4] = HUVEC growth inhibition – cell-based, human, primary screen (AID 575;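 active = viability at or below 30% in both replicate assays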;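 note: 100% = median of untreated cell wells with 0.1% DMSO on each plate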); conditions: HUVEC proliferation, CellTiter-Glo luminescence, 72 h; at 10 µM; stronger effect = lower value
Summary of the method: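 Test system: primary human umbilical vein endothelial cells. Quantity: 1250 cells/well. Compound: single 10 µM dose, 0.1% DMSO, from 5x medium stock. Timing: 72 h treatment at 37 °C. Detection: ATP-based CellTiter-Glo luminescent read. Benchmarks: vehicle and MePR control wells. Format: 384-well plates coated with collagen.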

[5] = H69AR cell proliferation blockers – human, duplicate replicates, primary screen (AID 580;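 active = viability at or under a set limit in both replicates, limit being median viability minus 3 SD, cut at about 48% in these data, passing the limit was not always enough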;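 note: 100% = mean luminescence of untreated wells and 0% = no signal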); conditions: H69AR lung tumor cells viability, ATP luminescence, 72 h; at 10 µM; stronger effect = lower value
[6] = MRP1 drug-resistance reversers in H69AR cells – cell-based, doxorubicin co-treatment, pilot screen (AID 601;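 active = viability loss from added drug above about 55%, and viability with drug at most 40%, in both replicates, limit read from the data, passing the limit was not always enough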); conditions: CellTiter-Glo, 72 h, at 10 µM; for differential viability (reversal): stronger effect = higher value
[7] = yeast transport mutant growth inhibition pilot in 384-well plates, post-Golgi transport modulator project (AID 636; in the data active = inhibition above about 31%); conditions: absorbance 615 nm, about 18 h, stronger effect = higher value
[8] = growth suppression of yeast trafficking mutant, preliminary HTS, modulators of trafficking downstream of Golgi apparatus project, 1536-format plate, OD 615 nm (AID 637; in the data active = inhibition above about 30%); conditions: yeast transport mutant growth, absorbance 615 nm, 18 h; stronger effect = higher value
[9] = H69AR cells + 2 uM doxorubicin, measured here: viability with 2 uM doxorubicin, stronger effect = lower value
[10] = H69AR cells, compound alone cytotoxicity

Sequence of Receptor tyrosine-protein kinase erbB-2 (Homo sapiens) (P04626 whole entry, looked up): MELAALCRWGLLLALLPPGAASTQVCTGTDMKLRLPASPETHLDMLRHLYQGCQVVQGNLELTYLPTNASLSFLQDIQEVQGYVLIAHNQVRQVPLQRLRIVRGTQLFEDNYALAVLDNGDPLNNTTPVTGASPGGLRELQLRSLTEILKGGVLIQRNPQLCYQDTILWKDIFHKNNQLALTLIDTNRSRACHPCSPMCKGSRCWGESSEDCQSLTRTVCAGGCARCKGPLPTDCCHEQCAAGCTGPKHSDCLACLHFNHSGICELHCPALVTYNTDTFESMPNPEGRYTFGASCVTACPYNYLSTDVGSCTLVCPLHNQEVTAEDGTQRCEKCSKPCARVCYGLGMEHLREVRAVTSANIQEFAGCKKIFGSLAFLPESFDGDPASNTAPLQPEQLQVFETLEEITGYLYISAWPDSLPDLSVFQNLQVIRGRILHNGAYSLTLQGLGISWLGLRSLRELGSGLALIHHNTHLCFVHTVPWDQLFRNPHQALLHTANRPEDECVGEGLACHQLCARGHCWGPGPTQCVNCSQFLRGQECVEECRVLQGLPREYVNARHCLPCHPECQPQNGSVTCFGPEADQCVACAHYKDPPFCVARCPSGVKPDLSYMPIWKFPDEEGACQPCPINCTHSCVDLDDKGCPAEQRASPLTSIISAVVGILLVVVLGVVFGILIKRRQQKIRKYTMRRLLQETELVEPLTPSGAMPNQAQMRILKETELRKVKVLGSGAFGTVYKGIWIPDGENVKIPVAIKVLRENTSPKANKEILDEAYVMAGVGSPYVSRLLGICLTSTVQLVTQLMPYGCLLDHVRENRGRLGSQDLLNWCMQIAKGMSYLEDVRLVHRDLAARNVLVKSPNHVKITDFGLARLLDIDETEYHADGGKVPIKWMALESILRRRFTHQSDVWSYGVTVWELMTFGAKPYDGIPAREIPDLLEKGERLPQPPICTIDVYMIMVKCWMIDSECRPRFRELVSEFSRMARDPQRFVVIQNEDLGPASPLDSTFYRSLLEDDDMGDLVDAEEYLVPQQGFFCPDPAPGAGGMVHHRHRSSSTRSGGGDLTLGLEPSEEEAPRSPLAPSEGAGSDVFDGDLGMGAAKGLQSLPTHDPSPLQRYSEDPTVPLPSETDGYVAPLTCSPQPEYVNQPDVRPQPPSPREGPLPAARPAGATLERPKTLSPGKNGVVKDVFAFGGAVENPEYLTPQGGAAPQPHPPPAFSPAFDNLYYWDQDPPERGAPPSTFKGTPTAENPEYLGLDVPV

| SMILES | viability [1] [%] | Her2 level [2] | viability [3] | viability [4] | viability [5] | differential viability (reversal) ([6]; H69AR cells + 2 uM doxorubicin) | viability [6, 9] [%] | viability [6, 10] [%] | inhibition [7] | inhibition [8] |
| --- | --- | --- | --- | --- | --- | --- | --- | --- | --- | --- |
| Cc1ccc(NC(=O)c2ccc(NS(=O)(=O)c3c(C)noc3C)cc2)cc1C | 97 | 81.5% (inactive) | 97% (inactive) | 84.1% (inactive) | 95% (inactive) | 11.6% (inactive) | 83.4 | 95 | -2.24% (inactive) | -4.55% (inactive) |
| CCOC(=O)c1c(NC(=O)CSc2nc3c(c(=O)n(C)c(=O)n3C)n2C(C)C)sc(C)c1C | 106 | 94% (inactive) | 106% (inactive) | 91.4% (inactive) | 89.9% (inactive) | -2.12% (inactive) | 92.1 | 89.9 | -0.53% (inactive) | -3.23% (inactive) |
| CCOC(=O)c1[nH]nc(-c2c(O)cc(C)cc2O)c1-c1csc(C)n1 | 94 | 106% (inactive) | 94% (inactive) | 106% (inactive) | 96.5% (inactive) | 6.7% (inactive) | 89.8 | 96.5 | -6.71% (inactive) | -2.91% (inactive) |
| N#CCc1c(C#N)c(N)nc(N2CCN(S(=O)(=O)c3ccccc3)CC2)c1C#N | 74 | 75.5% (inactive) | 74% (inactive) | 59% (inactive) | 77.6% (inactive) | -13.6% (inactive) | 91.2 | 77.6 | -4.46% (inactive) | 0.16% (inactive) |
| COC(=O)c1ccc(-c2sc3nc(N4CCOCC4)c4c(c3c2N)CCCC4)o1 | 108 | 104% (inactive) | 108% (inactive) | 74.4% (inactive) | 91% (inactive) | -1.13% (inactive) | 92.2 | 91 | -4% (inactive) | 27.3% (inactive) |
| Cc1cc(NC(=O)c2ccc3c(c2)C(=O)N(Cc2cccnc2)C3=O)no1 | 96.5 | 110% (inactive) | 96.5% (inactive) | 106% (inactive) | 102% (inactive) | 0.045% (inactive) | 102 | 102 | -1.07% (inactive) | 12.5% (inactive) |
| CC(=O)N(c1ccc(N(C(C)=O)S(=O)(=O)c2cccs2)cc1)S(=O)(=O)c1cccs1 | 90 | 104% (inactive) | 90% (inactive) | 85% (inactive) | 86% (inactive) | -22.3% (inactive) | 108 | 86 | -1.18% (inactive) | 1.15% (inactive) |
| CCOC(=O)c1ccc(NC(=O)NC(C)C2CCCO2)cc1 (stereo not given) | 97.5 | 96.5% (inactive) | 97.5% (inactive) | 108% (inactive) | 95.6% (inactive) | 5.2% (inactive) | 90.4 | 95.6 | -1.32% (inactive) | -7.94% (inactive) |
| C=CCSc1ncccc1C(=O)O | 89.5 | 104% (inactive) | 89.5% (inactive) | 98.4% (inactive) | 97.1% (inactive) | 8.72% (inactive) | 88.3 | 97.1 | -1.32% (inactive) | -7.42% (inactive) |
| Cc1ccccc1N1C(N)=NC(N)=NC1(C)C | 107 | 84% (inactive) | 107% (inactive) | 98.3% (inactive) | 90.6% (inactive) | -0.97% (inactive) | 91.5 | 90.6 | -3.9% (inactive) | -3.17% (inactive) |
| Cc1ccc(N2C(=O)c3ccccc3C2O)nc1 (stereo not given) | 122 | 93% (inactive) | 122% (inactive) | 59.8% (inactive) | 53.6% (inactive) | 0.305% (inactive) | 53.3 | 53.6 | -0.13% (inactive) | -1.83% (inactive) |
| CCC(=O)N1CCCc2cc(S(=O)(=O)N3CCCc4ccccc43)ccc21 | 89.5 | 76.5% (inactive) | 89.5% (inactive) | 87.2% (inactive) | 77.6% (inactive) | -3.92% (inactive) | 81.5 | 77.6 | -2.76% (inactive) | -2.1% (inactive) |
| CCN1CCN(S(=O)(=O)Cc2ccccc2)CC1 | 116 | 114% (inactive) | 116% (inactive) | 105% (inactive) | 91.4% (inactive) | -0.695% (inactive) | 92.1 | 91.4 | 1.62% (inactive) | 12.9% (inactive) |
| Cc1ccc(/C(O)=C2/C(=O)C(=O)N(Cc3ccco3)C2c2cccs2)cc1 (stereo not given) | 103 | 114% (inactive) | 103% (inactive) | 101% (inactive) | 67.6% (inactive) | -13.1% (inactive) | 80.7 | 67.6 | -5.21% (inactive) | -7.78% (inactive) |
| CCc1nc(SCC(=O)Nc2nccs2)c2oc3ccccc3c2n1 | 91 | 87.5% (inactive) | 91% (inactive) | 109% (inactive) | 37.4% (active) | -5.17% (inactive) | 42.6 | 37.4 | -7.43% (inactive) | -7% (inactive) |
